From ChEMBL document CHEMBL4145462, “Nitrogen-containing ecdysteroid derivatives vs. multi-drug resistance in cancer: Preparation and antitumor activity of oximes, oxime ethers and a lactam” (Eur J Med Chem, 2018)

Experiments:
HeLa = experiment: Antiproliferative activity against human HeLa cells after 72 hrs by MTT assay; assay type: functional, cell-based
Method in brief: (§1)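 Cells grown in MEM with 10% FCS, 1% non-essential amino acids and 1% penicillin-streptomycin. Seeded at 5000 cells/well, exposed to 0.1–30.0 µM compound for 72 h. MTT (5 mg/ml solution) was then added for 4 h, formazan dissolved in DMSO, and absorbance read at 545 nm. Cisplatin served as positive control. IC50 came from sigmoidal dose–response fits (log inhibitor vs normalized response, variable slope).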

SiHa = experiment: Antiproliferative activity against human SiHa cells after 72 hrs by MTT assay; assay type: functional, cell-based; method in brief: as §1
MDA-MB-231 = experiment: Antiproliferative activity against human MDA-MB-231 cells after 72 hrs by MTT assay; assay type: functional, cell-based; conditions: MDA-MB-231, 72 h; method in brief: as §1
MCF7 = experiment: Antiproliferative activity against human MCF7 cells after 72 hrs by MTT assay; assay type: functional, cell-based; conditions: MCF7, 72 h; method in brief: as §1
[1] = Cytotoxicity against mouse L5178 cells after 48 hrs by MTT assay; assay type: functional, cell-based; conditions: L5178, 48 h
Method in brief: (§2)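 Parental mouse lymphoma L5178 and the MDR line made by pHa MDR1/A retrovirus transfection, selected with 60 µg/L colchicine. Grown in McCoy's 5A with horse serum at 37°C, 5% CO2. 5 x 10^4 cells/well, serial compound dilutions, 48 h. MTT added to 0.5 mg/mL final for 4 h, then 10% SDS in 0.01 M HCl overnight, OD read at 540 and 630 nm. IC50 taken as median cytotoxic activity (Dm) from control lanes of checkerboard plates, n=2.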

[2] = Cytotoxicity against mouse L5178 cells expressing human ABCB1 after 48 hrs by MTT assay; assay type: functional, cell-based; conditions: L5178, 48 h; method in brief: as §2
ABCB1 (P-glycoprotein) [3] = target: T1, ABCB1 (P-glycoprotein) (Homo sapiens, UniProt P08183); experiment: Inhibition of human ABCB1 expressed in mouse L5178 cells assessed as increase in rhodamine-123 accumulation at 2 uM after 10 mins by flow cytometric analysis relative to control; assay type: cell-based; conditions: mouse L5178 cells expressing human ABCB1, probe rhodamine-123
Method in brief: (§3)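 Cells at 2 × 10^6/mL were preincubated 10 min with compound. Rhodamine 123 then added to 5.2 µM final, 20 min at 37 °C. Cells washed twice in PBS, resuspended and read by flow cytometry. Percent inhibition was scaled between MDR-cell accumulation (0%) and parental L5178 accumulation (100%). Controls: 100 nM tariquidar (positive) and 2% DMSO (negative).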

ABCB1 (P-glycoprotein) [4] = target: T1, ABCB1 (P-glycoprotein); experiment: Inhibition of human ABCB1 expressed in mouse L5178 cells assessed as increase in rhodamine-123 accumulation at 20 uM after 10 mins by flow cytometric analysis relative to control; assay type: cell-based; conditions: mouse L5178 cells expressing human ABCB1, probe rhodamine-123; method in brief: as §3
[5] = Synergistic cytotoxicity against mouse L5178 cells assessed as combination index at ED50 using 150:1 test compound to doxorubicin ratio after 48 hrs by MTT-based checkerboard microplate method; assay type: functional
Method in brief: (§4)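 Checkerboard microplate combinations of compound with doxorubicin at constant molar ratios. 5 × 10^4 cells/well in McCoy's 5A, 48 h at 37°C, 5% CO2. MTT added to 0.5 mg/mL final for 4 h, SDS/HCl overnight, OD read at 540 and 630 nm. Combination indices derived per ratio for 50%, 75% and 90% growth inhibition by median-effect analysis.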

[6] = Synergistic cytotoxicity against mouse L5178 cells expressing human ABCB1 assessed as combination index at ED50 using 15:1 test compound to doxorubicin ratio after 48 hrs by MTT-based checkerboard microplate method; assay type: functional; method in brief: as §4
[7] = Synergistic cytotoxicity against mouse L5178 cells assessed as combination index at ED75 using 150:1 test compound to doxorubicin ratio after 48 hrs by MTT-based checkerboard microplate method; assay type: functional; method in brief: as §4
[8] = Synergistic cytotoxicity against mouse L5178 cells assessed as combination index at ED90 using 150:1 test compound to doxorubicin ratio after 48 hrs by MTT-based checkerboard microplate method; assay type: functional; method in brief: as §4
[9] = Synergistic cytotoxicity against mouse L5178 cells expressing human ABCB1 assessed as combination index at ED75 using 15:1 test compound to doxorubicin ratio after 48 hrs by MTT-based checkerboard microplate method; assay type: functional; method in brief: as §4
[10] = Synergistic cytotoxicity against mouse L5178 cells expressing human ABCB1 assessed as combination index at ED90 using 15:1 test compound to doxorubicin ratio after 48 hrs by MTT-based checkerboard microplate method; assay type: functional; method in brief: as §4
[11] = Synergistic cytotoxicity against mouse L5178 cells expressing human ABCB1 assessed as combination index at ED50 using 30:1 test compound to doxorubicin ratio after 48 hrs by MTT-based checkerboard microplate method; assay type: functional; method in brief: as §4
[12] = Synergistic cytotoxicity against mouse L5178 cells expressing human ABCB1 assessed as combination index at ED75 using 30:1 test compound to doxorubicin ratio after 48 hrs by MTT-based checkerboard microplate method; assay type: functional; method in brief: as §4
[13] = Synergistic cytotoxicity against mouse L5178 cells expressing human ABCB1 assessed as combination index at ED90 using 30:1 test compound to doxorubicin ratio after 48 hrs by MTT-based checkerboard microplate method; assay type: functional; method in brief: as §4
[14] = Synergistic cytotoxicity against mouse L5178 cells expressing human ABCB1 assessed as combination index at ED50 using 7.5:1 test compound to doxorubicin ratio after 48 hrs by MTT-based checkerboard microplate method; assay type: functional; method in brief: as §4
[15] = Synergistic cytotoxicity against mouse L5178 cells expressing human ABCB1 assessed as combination index at ED75 using 7.5:1 test compound to doxorubicin ratio after 48 hrs by MTT-based checkerboard microplate method; assay type: functional; method in brief: as §4
[16] = Synergistic cytotoxicity against mouse L5178 cells expressing human ABCB1 assessed as combination index at ED90 using 7.5:1 test compound to doxorubicin ratio after 48 hrs by MTT-based checkerboard microplate method; assay type: functional; method in brief: as §4
[17] = Synergistic cytotoxicity against mouse L5178 cells assessed as combination index at ED50 using 37.5:1 test compound to doxorubicin ratio after 48 hrs by MTT-based checkerboard microplate method; assay type: functional; method in brief: as §4
[18] = Synergistic cytotoxicity against mouse L5178 cells assessed as combination index at ED75 using 37.5:1 test compound to doxorubicin ratio after 48 hrs by MTT-based checkerboard microplate method; assay type: functional; method in brief: as §4
[19] = Synergistic cytotoxicity against mouse L5178 cells assessed as combination index at ED90 using 37.5:1 test compound to doxorubicin ratio after 48 hrs by MTT-based checkerboard microplate method; assay type: functional; method in brief: as §4
[20] = Synergistic cytotoxicity against mouse L5178 cells assessed as combination index at ED50 using 75:1 test compound to doxorubicin ratio after 48 hrs by MTT-based checkerboard microplate method; assay type: functional; method in brief: as §4
[21] = Synergistic cytotoxicity against mouse L5178 cells assessed as combination index at ED75 using 75:1 test compound to doxorubicin ratio after 48 hrs by MTT-based checkerboard microplate method; assay type: functional; method in brief: as §4
[22] = Synergistic cytotoxicity against mouse L5178 cells assessed as combination index at ED90 using 75:1 test compound to doxorubicin ratio after 48 hrs by MTT-based checkerboard microplate method; assay type: functional; method in brief: as §4
[23] = Synergistic cytotoxicity against mouse L5178 cells expressing human ABCB1 assessed as combination index at ED50 using 60:1 test compound to doxorubicin ratio after 48 hrs by MTT-based checkerboard microplate method; assay type: functional; method in brief: as §4
[24] = Synergistic cytotoxicity against mouse L5178 cells expressing human ABCB1 assessed as combination index at ED75 using 60:1 test compound to doxorubicin ratio after 48 hrs by MTT-based checkerboard microplate method; assay type: functional; method in brief: as §4
[25] = Synergistic cytotoxicity against mouse L5178 cells expressing human ABCB1 assessed as combination index at ED90 using 60:1 test compound to doxorubicin ratio after 48 hrs by MTT-based checkerboard microplate method; assay type: functional; method in brief: as §4
[26] = Synergistic cytotoxicity against mouse L5178 cells assessed as combination index at ED50 using 300:1 test compound to doxorubicin ratio after 48 hrs by MTT-based checkerboard microplate method; assay type: functional; method in brief: as §4
[27] = Synergistic cytotoxicity against mouse L5178 cells assessed as combination index at ED75 using 300:1 test compound to doxorubicin ratio after 48 hrs by MTT-based checkerboard microplate method; assay type: functional; method in brief: as §4
[28] = Synergistic cytotoxicity against mouse L5178 cells assessed as combination index at ED90 using 300:1 test compound to doxorubicin ratio after 48 hrs by MTT-based checkerboard microplate method; assay type: functional; method in brief: as §4
[29] = Synergistic cytotoxicity against mouse L5178 cells assessed as combination index at ED50 using 600:1 test compound to doxorubicin ratio after 48 hrs by MTT-based checkerboard microplate method; assay type: functional; method in brief: as §4
[30] = Synergistic cytotoxicity against mouse L5178 cells assessed as combination index at ED75 using 600:1 test compound to doxorubicin ratio after 48 hrs by MTT-based checkerboard microplate method; assay type: functional; method in brief: as §4
[31] = Synergistic cytotoxicity against mouse L5178 cells assessed as combination index at ED90 using 600:1 test compound to doxorubicin ratio after 48 hrs by MTT-based checkerboard microplate method; assay type: functional; method in brief: as §4

T1 sequence (P08183 whole entry): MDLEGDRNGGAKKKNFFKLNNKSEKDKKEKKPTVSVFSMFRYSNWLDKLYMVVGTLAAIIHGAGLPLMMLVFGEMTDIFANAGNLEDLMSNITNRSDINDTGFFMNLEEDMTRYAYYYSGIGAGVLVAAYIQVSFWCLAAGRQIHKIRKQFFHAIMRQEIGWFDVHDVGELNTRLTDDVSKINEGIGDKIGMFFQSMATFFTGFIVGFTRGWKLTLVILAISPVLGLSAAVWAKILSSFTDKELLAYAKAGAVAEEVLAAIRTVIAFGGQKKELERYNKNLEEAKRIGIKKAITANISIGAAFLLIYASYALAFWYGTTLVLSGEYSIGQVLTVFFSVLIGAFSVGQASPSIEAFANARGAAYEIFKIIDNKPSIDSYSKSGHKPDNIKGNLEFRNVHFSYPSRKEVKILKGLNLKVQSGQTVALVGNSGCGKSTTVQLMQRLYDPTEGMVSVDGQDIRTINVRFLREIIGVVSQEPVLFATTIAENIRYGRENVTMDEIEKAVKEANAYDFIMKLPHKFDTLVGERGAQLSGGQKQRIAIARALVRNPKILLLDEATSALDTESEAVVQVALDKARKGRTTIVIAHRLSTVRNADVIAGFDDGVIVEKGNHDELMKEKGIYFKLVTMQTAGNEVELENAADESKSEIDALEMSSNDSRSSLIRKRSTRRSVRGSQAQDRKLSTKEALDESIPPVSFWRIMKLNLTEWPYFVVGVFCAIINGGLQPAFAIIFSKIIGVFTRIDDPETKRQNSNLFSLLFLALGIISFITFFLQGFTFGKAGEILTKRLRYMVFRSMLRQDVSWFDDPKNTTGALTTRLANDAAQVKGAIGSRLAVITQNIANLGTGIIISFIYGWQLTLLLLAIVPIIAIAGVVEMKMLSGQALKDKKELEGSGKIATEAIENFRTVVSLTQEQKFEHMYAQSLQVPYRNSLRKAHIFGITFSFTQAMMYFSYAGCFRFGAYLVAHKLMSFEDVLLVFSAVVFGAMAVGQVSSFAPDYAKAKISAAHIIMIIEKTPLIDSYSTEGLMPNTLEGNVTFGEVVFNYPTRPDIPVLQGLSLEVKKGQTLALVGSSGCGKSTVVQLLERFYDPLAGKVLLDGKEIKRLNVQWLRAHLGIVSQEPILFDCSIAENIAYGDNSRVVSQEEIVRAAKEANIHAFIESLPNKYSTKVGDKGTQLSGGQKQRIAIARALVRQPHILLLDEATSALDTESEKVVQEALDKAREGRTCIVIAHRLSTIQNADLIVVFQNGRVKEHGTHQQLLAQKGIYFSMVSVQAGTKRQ

CCO/N=C1\C=C2[C@H](CC[C@]3(C)[C@@H]([C@@]4(C)OC(C)(C)O[C@@H]4CCC(C)(C)O)CC[C@@]23O)[C@@]2(C)C[C@@H]3OC(C)(C)O[C@@H]3C[C@@H]12
IC50 (HeLa): > 30 µM | IC50 (SiHa): > 30 µM | IC50 (MDA-MB-231): > 30 µM | IC50 (MCF7): 22.6 µM | IC50 [1]: 35 µM | IC50 [2]: 47 µM | inhibition at 10 min, 2 µM (ABCB1 (P-glycoprotein) [3]): 17.5% | inhibition at 10 min, 20 µM (ABCB1 (P-glycoprotein) [4]): 78.8% | CI [5]: 0.17 | CI [6]: 0.57 | CI [7]: 0.8 | CI [8]: 1.1 | CI [9]: 0.16 | CI [10]: 0.15 | CI [11]: 0.2 | CI [12]: 0.23 | CI [13]: 0.26 | CI [14]: 0.18 | CI [15]: 0.14 | CI [16]: 0.12 | CI [17]: 0.55 | CI [18]: 0.58 | CI [19]: 0.6 | CI [20]: 0.59 | CI [21]: 0.7 | CI [22]: 0.84 | CI [23]: 0.31 | CI [24]: 0.35 | CI [25]: 0.41 | CI [26]: 1.09 | CI [27]: 1.08 | CI [28]: 1.06 | CI [29]: 1.02 | CI [30]: 0.95 | CI [31]: 0.89
